Tests used:
[1] = tested on: P-gp/BCRP at the non-human primate BBB; settings: intravenous administration; cited from earlier work
[2] = tested on: P-gp/BCRP; settings: humans, oral dosing; cited from earlier work
[3] = FVB mice, microemulsion dosing; cited from earlier work
[4] = type: in vivo, Sprague–Dawley rats
Outline: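 Male Sprague–Dawley rats (10–12 weeks, 0.31–0.48 kg), n = 5/group, given 15 mg/kg once as solution or microemulsion by gavage or i.p. injection. The solution only was also given as an i.v. tail-vein bolus under isoflurane. Sublingual blood was drawn at 0.5, 1, 2, 4, 8 and 24 h. Plasma was methanol-precipitated and assayed by LC–MS/MS (calibration 0.005–10 µg/mL). Cmax, Tmax and trapezoidal AUC0–24 came from non-fitted data, expressed relative to i.v.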

[5] = Tolerability of tariquidar administration in rats; type: in vivo, Sprague–Dawley rats; settings: 15 mg/kg single dose, intravenous, oral or intraperitoneal
[6] = tested on: P-gp at the BBB; settings: rats, plasma concentration; cited from earlier work
[7] = tested on: P-gp at the human BBB; settings: humans, P-gp inhibition at the BBB, plasma concentration; cited from earlier work
[8] = tested on: human BCRP; settings: cited from earlier work
[9] = tested on: human P-gp; settings: cited from earlier work
[10] = tested on: P-gp at the BBB; settings: humans, cited from earlier work
[11] = rats and monkeys, after intravenous [14C]tariquidar; cited from earlier work
[12] = humans, after intravenous administration; cited from earlier work
[13] = Sprague-Dawley, rat, plasma, iv, 15 mg/kg
[14] = intraperitoneal dosing, both formulations pooled, rats
[15] = oral dosing irrespective of formulation, rats

SMILES: COc1cc2c(cc1OC)CN(CCc1ccc(NC(=O)c3cccc4c(=O)c5cccc(OC)c5[nH]c34)cc1)CC2 [elacridar]
- increase in brain distribution of [11C]erlotinib [1]: 3.5 fold
- effect on brain uptake of [11C]erlotinib [2]: failed to increase brain uptake
- oral bioavailability [3]: 47%

SMILES: COc1cc2c(cc1OC)CN(CCc1ccc(NC(=O)c3cc(OC)c(OC)cc3NC(=O)c3cnc4ccccc4c3)cc1)CC2 [tariquidar]
- AUC(0-t) [4, 13]: 25200 ng·h/mL
- Cmax [4, 13]: 1900 ng/mL
- Tmax [4, 13]: 30 min
- concentration at 30 min [4, 13]: 1910 ± 290 ng/mL
- mean AUC0–24 as % of value after intravenous dosing [4, 14]: ~97%
- mean Cmax as % of value after intravenous dosing [4, 14]: approximately 80%
- mean AUC0–24 as % of value after intravenous exposure [4, 15]: ~79%
- mean Cmax as % of value after intravenous exposure [4, 15]: approximately 65%
- tolerability [5]: well tolerated by all animals
- in vivo half-maximum effect concentration (EC50) to increase brain uptake of (R)-[11C]verapamil [6]: 0.545 ± 0.03 µg/mL
- in vivo EC50 [7]: 1.454 µg/mL
- in vitro EC50 for inhibition of its own transport ([8]; human BCRP): 0.201 µg/mL
- ratio of EC50 for human BCRP to EC50 for human P-gp ([8]; inhibition of its own transport, in vitro): approximately 20 fold
- in vitro EC50 for inhibition of its own transport [9]: 0.011 µg/mL
- increase in brain distribution of (R)-[11C]verapamil and [11C]N-desmethyl-loperamide ([10]; PET, continuous intravenous infusion): up to fivefold increases
- effect on brain distribution of [11C]N-desmethyl-loperamide ([10]; orally administered tariquidar): failed to reveal an effect
- tariquidar-related material in plasma existing as unchanged parent compound [11]: > 95%
- tariquidar metabolites in plasma [12]: no tariquidar metabolites were found in plasma

Reference: publication PMC6133083 (European Journal of Drug Metabolism and Pharmacokinetics, 2018)
